Legend:
Format in all cases: functional
Rattus norvegicus [1] = organism: Rattus norvegicus; assay: The compound was tested for % change in plasma total cholesterol in normocholesterolemic rats at 0.2 % composition of dose with diet given in a period of 7 days
Procedure, shortened: (§1)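 Young male Wistar rats (120–150 g) fed basal powdered rodent diet ad libitum, with compound mixed into the diet at 0.2% w/w for 3 or 7 days. Plasma triglyceride and total cholesterol were then measured by standard enzymatic methods. Results are % change relative to controls.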

[2] = Ratio of plasma HDL cholesterol/total cholesterol at 100 mg/kg for 3 days
Procedure, shortened: (§2)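 Young male Wistar rats (120–150 g), groups of eight, fed ad libitum rodent diet with 0.5% w/w cholesterol and 0.25% cholic acid for 10 days. Compound suspended in 0.5% w/w tragacanth mucilage and given daily by stomach tube over the final 3 days; controls got vehicle. After overnight starvation, rats were killed 3 h post final dose and cardiac blood taken into heparin.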

Rattus norvegicus [3] = assay: The compound was tested for % change in plasma triglycerides in cholesterol-fed rats at 100 mg/kg dose given in a period of 3 days; procedure, shortened: as §2
Rattus norvegicus [4] = assay: Percent change in plasma total cholesterol in cholesterol-fed rats at 200 mg/kg dose given in a period of 3 days; procedure, shortened: as §2
Rattus norvegicus [5] = assay: The compound was tested for % change in plasma HDL cholesterol in cholesterol-fed rats at 50 mg/kg dose given in a period of 3 days; procedure, shortened: as §2
Rattus norvegicus [6] = assay: The compound was tested for % change in plasma triglycerides in cholesterol-fed rats at 50 mg/kg dose given in a period of 3 days; procedure, shortened: as §2
[7] = Ratio of plasma HDL cholesterol/total cholesterol at 50 mg/kg for 3 days; procedure, shortened: as §2
Rattus norvegicus [8] = assay: Percent change in plasma triglycerides in cholesterol-fed rats at 200 mg/kg dose given in a period of 3 days; procedure, shortened: as §2
Rattus norvegicus [9] = organism: Rattus norvegicus; assay: Change in plasma total cholesterol in normocholesterolemic rats at 0.2 % composition of dose with diet given in a period of 3 days.; procedure, shortened: as §1
Rattus norvegicus [10] = assay: The compound was tested for % change in plasma HDL cholesterol in cholesterol-fed rats at 100 mg/kg dose given in a period of 3 days; procedure, shortened: as §2
Rattus norvegicus [11] = organism: Rattus norvegicus; assay: The compound was tested for % change in plasma triglycerides in normocholesterolemic rats at 0.2 % composition of dose with diet given in a period of 7 days; procedure, shortened: as §1
Rattus norvegicus [12] = organism: Rattus norvegicus; assay: tested for % change in plasma triglycerides in normocholesterolemic rats at 0.2 % composition of dose with diet given in a period of 3 days; procedure, shortened: as §1
Rattus norvegicus [13] = assay: Ratio of plasma HDL cholesterol/total cholesterol at 200 g/kg for 3 days; settings: in the assay text read “200 mg/kg” for “200 g/kg”; procedure, shortened: as §2
Rattus norvegicus [14] = assay: The compound was tested for % change in plasma total cholesterol in cholesterol-fed rats at 50 mg/kg dose given in a period of 3 days; procedure, shortened: as §2
Rattus norvegicus [15] = assay: The compound was tested for % change in plasma total cholesterol in cholesterol-fed rats at 100 mg/kg dose given in a period of 3 days; procedure, shortened: as §2
Rattus norvegicus [16] = assay: Percent change in plasma HDL cholesterol in cholesterol-fed rats at 200 mg/kg dose given in a period of 3 days; procedure, shortened: as §2
Rattus norvegicus [17] = organism: Rattus norvegicus; assay: The compound was tested for % change in plasma triglycerides in normocholesterolemic rats at 0.2 % composition of dose with diet given in a period of 3 days; procedure, shortened: as §1
[18] = Ratio of plasma HDL cholesterol/total cholesterol at 25 mg/kg for 3 days; procedure, shortened: as §2
Rattus norvegicus [19] = organism: Rattus norvegicus; assay: Change in plasma triglycerides in normocholesterolemic rats at 0.2 % composition of dose with diet given in a period of 3 days.; procedure, shortened: as §1
Rattus norvegicus [20] = assay: The compound was tested for % change in plasma HDL cholesterol in cholesterol-fed rats at 200 mg/kg dose given in a period of 3 days;; procedure, shortened: as §2
Rattus norvegicus [21] = assay: The compound was tested for % change in plasma HDL cholesterol in cholesterol-fed rats at 25 mg/kg dose given in a period of 3 days; procedure, shortened: as §2
Rattus norvegicus [22] = assay: % change in plasma triglycerides in cholesterol-fed rats at 100 mg/kg dose given in a period of 3 days administered orally; settings: route oral; procedure, shortened: as §2
[23] = Ratio of plasma HDL cholesterol/total cholesterol at 200 mg/kg for 3 days; procedure, shortened: as §2
Rattus norvegicus [24] = assay: The compound was tested for % change in plasma triglycerides in cholesterol-fed rats at 25 mg/kg dose given in a period of 3 days; procedure, shortened: as §2
Rattus norvegicus [25] = assay: The compound was tested for % change in plasma total cholesterol in cholesterol-fed rats at 25 mg/kg dose given in a period of 3 days; procedure, shortened: as §2
Rattus norvegicus [26] = organism: Rattus norvegicus; assay: Tested for % change in plasma triglycerides in normocholesterolemic rats at 0.2 % composition of dose with diet given in a period of 3 days; procedure, shortened: as §1
Rattus norvegicus [27] = organism: Rattus norvegicus; assay: Tested for % change in plasma total cholesterol in normocholesterolemic rats at 0.2 % composition of dose with diet given in a period of 3 days; procedure, shortened: as §1

Row | Compound | Change (Rattus norvegicus [1]) [%] | Ratio [2] | Change (Rattus norvegicus [4]) [%] | Change (Rattus norvegicus [5]) [%] | Change (Rattus norvegicus [6]) [%] | Ratio [7] | Change (Rattus norvegicus [8]) [%] | Change (Rattus norvegicus [9]) [%] | Change (Rattus norvegicus [10]) [%] | Change (Rattus norvegicus [11]) [%] | Change in HDL/total cholesterol ratio (Rattus norvegicus [13]) | Change (Rattus norvegicus [14]) [%] | Change (Rattus norvegicus [15]) [%] | Change (Rattus norvegicus [16]) [%] | further results
1 | CC(C)(C)c1ccc(-c2nc3ccc(Br)cc3c(=O)o2)cc1 | -39 | 110 | -25 | 40 | 6 | 49 | -3 | -47 | 71 | -40 | 114 | -12 | -25 | 74 | Change (Rattus norvegicus [3]): -6%; Change (Rattus norvegicus [12]): -16%
2 | Cc1ccc2nc(-c3ccc(CC(C)(C)C)cc3)oc(=O)c2c1 | – | – | -12 | – | – | – | 23 | -10 | – | – | – | – | – | 28 | Change (Rattus norvegicus [17]): 16%; Ratio ([18]; dose 200 mg/kg, in the assay text read “200 mg/kg” for “25 mg/kg”): 50
3 | CC(C)(C)c1ccc(C(=O)Nc2ccc(Br)cc2C(=O)[O-])cc1.[Na+] | – | – | -7 | – | – | – | 15 | -42 | – | – | 64 | – | – | – | Change (Rattus norvegicus [19]): -18%; Change (Rattus norvegicus [20]): 57%
4 | Cc1ccc2nc(-c3ccc(C(C)(C)C)cc3)oc(=O)c2c1 | -15 | 65 | -27 | 31 | 21 | 56 | -17 | – | 15 | -33 | – | -19 | -34 | 50 | Change (Rattus norvegicus [21]): 30%; Change (Rattus norvegicus [22]): -18%; Ratio [23]: 92; Change (Rattus norvegicus [24]): -1%; Ratio ([18]; dose 25 mg/kg): 31; Change (Rattus norvegicus [25]): -5%
5 | Cc1ccc(NC(=O)c2ccc(C(C)(C)C)cc2)c(C(=O)O)c1 | – | – | -9 | – | – | – | 8 | – | – | – | 47 | – | – | 91 | Change (Rattus norvegicus [26]): -16%; Change (Rattus norvegicus [27]): -15%

From ChEMBL document CHEMBL1124334, “Hypolipidemic 2-[4-(1,1-dimethylethyl)phenyl]-4H-3,1-benzoxazin-4-ones. Structure-activity relationships of a novel series of high-density lipoprotein elevators” (1989)
